Compounds with a hit are over-represented: about 3.7% of the library has one in this group of screens.
aDG glyco act – alpha-DG glycosylation activation | AID 624168 | activation, % at 10 µM | 360,000 compounds, 0.22% hits | Pro5-aDG cells, alpha-DG glycosylation AlphaScreen (IIH6); 0% Pro5, 100% B10-LARGE cell signal;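 active means activation of at least 8% versus controls, or a plate z-score of at least 8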;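 further: Pro5 are CHO cells carrying HIG-tagged alpha-DG that lacks glycosylation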
GRIN3A LBD mod – modulators (binders) of human NR3A ligand-binding domain. NR3A LBD differential scanning fluorimetry, Tm shift; 0% = protein alone, 100% = glycine-bound protein. Tm shift relative to glycine control, % at 25 µM. 340,000 compounds, 2.5% hits. AID 1259313;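 active means melting temperature shift of at least 10% of the positive control shift, at one fixed dose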
procasp3 activ – procaspase-3 (human) activation | 330,000 compounds, 0.11% hits | P42574 | activation, % at 8.5 µM | recombinant procaspase-3 D3A, Ac-DEVD-pNA absorbance 405 nm;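 active means activation above the mean of all tested compounds plus 3 SD, cut at about 21% in these data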;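 further: 0% = DMSO alone and 100% = DMSO wells spiked with extra 5 µM PC-3 D3A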
Target sequence (P42574 whole entry D9A/D28A/D175A): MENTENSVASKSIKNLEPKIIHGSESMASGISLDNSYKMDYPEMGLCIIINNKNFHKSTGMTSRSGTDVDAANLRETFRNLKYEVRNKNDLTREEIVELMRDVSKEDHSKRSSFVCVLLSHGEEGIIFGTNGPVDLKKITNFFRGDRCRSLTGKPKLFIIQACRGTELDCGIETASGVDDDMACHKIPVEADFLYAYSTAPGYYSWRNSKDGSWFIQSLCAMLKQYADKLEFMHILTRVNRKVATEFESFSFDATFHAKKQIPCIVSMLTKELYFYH
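Assay system: Autoprocessing-dead procaspase-3 D3A mutant enzyme; also added: Ac-DEVD-pNA; doses: one concentration, 8.5 µM nominal, 0.8% DMSO; times: 1 h compound preincubation, 2 h substrate hydrolysis at 25 °C; technique: 405 nm absorbance of p-nitroaniline, reads at 0 and 120 min; measure: % activation between DMSO and enzyme-spiked controls; repeats: single replicate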
MPTP inh – blocks calcium-induced mitochondrial swelling. inhibition, % at 10 µM. 360,000 compounds, 1.4% hits. isolated mouse mitochondria, Ca2+ swelling absorbance, 30 min;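 active means inhibition of 50% or more, scaled per plate between neutral and stimulator controls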;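 further: 0% = DMSO wells given calcium and 100% = 1 mM EGTA wells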
procasp7 counter – counter-screen: procaspase-7 (human) activation; P55210; 330,000 compounds, 0.093% hits; recombinant procaspase-7, Ac-DEVD-pNA absorbance 405 nm; D23A/D198A/D206A triple mutant, cannot self-cleave; scale: DMSO 0, 5 µM enzyme 100; AID 463210; activation, % at 8.5 µM;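 active means percent activation above the screen-wide mean plus 3 SD, cut at about 25% in these data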
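Assay system: Uncleavable procaspase-7 mutant enzyme | Input: 2 µM procaspase-7 mutant as dispensed | Timing: 1 h compound preincubation, 2 h substrate cleavage, 25 °C | Repeats: One well per compound | Control set: DMSO wells as 0%, DMSO with 5 µM added PC-7 as 100% | Technique: Epi-absorbance of released pNA at 405 nm, two timepoints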
Numbers without * were called inactive; · = no result shown.

SMILES	aDG glyco act	GRIN3A LBD mod	procasp3 activ	MPTP inh	procasp7 counter
Cc1noc(NS(=O)(=O)c2ccc(NC(=O)CCN3C(=O)c4ccccc4C3=O)cc2)c1C	0	14*	-5	-1	-4
CCCc1nn(C)c(C(=O)Nc2cccc(CC)c2)c1Cl	1	12*	7	3	3
COc1cc(/C=C2\SC(=N)N(c3ccc4c(c3)OCO4)C2=O)cc(OC)c1O	0	11*	-10	7	-15
O=C(NNC(=O)c1cccnc1SCc1cccc([N+](=O)[O-])c1)c1ccccn1	2	18*	5	-3	-3
CCOCCCNC(=O)C1(O)c2cc(Br)ccc2NC(=O)N1c1cccc(OC)c1 (stereo unspecified)	0	-1	9	1	-1
COc1cc(/C=N/O)ccc1Oc1ccc([N+](=O)[O-])cc1[N+](=O)[O-]	0	-16	1	2	8
Oc1ccccc1C1NN=C(c2ccccc2)S1 (stereo unspecified)	0	19*	-7	2	1
Cc1ccsc1CN(C)CC(=O)NCC(=O)Nc1ccc(F)c(F)c1F	0	0	2	-3	-1
CCOc1ccc(N(CC(=O)NC2CC2)S(=O)(=O)c2ccc(C)cc2)cc1	0	-3	1	-2	4
O=C(O)/C=C/C(=O)Nc1nc(-c2ccc3ccccc3c2)cs1	0	-2	-6	20	-8
O=[N+]([O-])c1ccc(N2CCN(S(=O)(=O)c3cnc[nH]3)CC2)cc1	0	10*	-8	-1	-5
CC(/C=C1\SC(=S)N(CCC(=O)Nc2ccccc2O)C1=O)=C\c1ccccc1	-1	20*	-2	0	-1
O=C1c2ccccc2C(=O)N1CC(O)COc1cccc2ccccc12 (stereo unspecified)	0	·	·	0	·
COc1cc(NC(=O)c2cc3cccc(OC)c3o2)cc(C(=O)Nc2cccc(C(F)(F)F)c2)c1	0	12*	-3	15	-1
CCOc1ccc(N2C(=O)S/C(=C\c3ccc(O)c(OC)c3)C2=O)cc1	0	-1	-11	3	-20
C(=N\Nc1ncnc2ccccc12)/c1ccccc1	0	-45	-22	-1	14
Cn1nc(C(=O)N2CCN(S(=O)(=O)c3ccccc3)CC2)c2ccccc2c1=O	0	12*	-1	0	-9
O=C(Nc1ccccc1)Nc1sccc1-c1nc2ccccc2s1	0	22*	-9	26	-14
Cc1ccc(S(=O)(=O)N2Cc3ccccc3CC2C(N)=O)cc1 (stereo unspecified)	0	·	·	-1	·
NS(=O)(=O)c1ccc(-c2ccc(/C=N/Nc3ccc(C(=O)O)cc3)o2)cc1	0	3	-8	4	-28
CCCOc1ccc(-c2csc(NC(=O)CN3C(=O)CCC3=O)n2)cc1	0	36*	8	1	-2
CCCCn1nnnc1C(c1ccccc1)N1CCN(c2cccc(C(F)(F)F)n2)CC1 (stereo unspecified)	0	·	·	2	·
CCCc1nn(C)c(C(=O)Nc2ccc3ccccc3c2)c1Cl	0	17*	-5	2	1
O=C(N/N=C/c1c[nH]c2ccc(Br)cc12)C1CC1	0	10*	9	5	-6
CCCCCCNC(=O)O[C@H]1Cn2c(=O)ccc(=O)n2[C@@H]2CN(S(=O)(=O)c3ccc(C)cc3)C[C@]12O	0	·	·	1	·
SMILES	aDG glyco act	GRIN3A LBD mod	procasp3 activ	MPTP inh	procasp7 counter
O=C(Nc1cccc(-c2csc(Nc3cccc(C(F)(F)F)c3)n2)c1)c1ccccc1	0	29*	6	2	-11
C=CCn1c(=NC(=O)c2ccc(S(=O)(=O)N3CCCc4ccccc43)cc2)sc2cc(S(N)(=O)=O)ccc21	0	13*	14	0	0
c1ccc(-c2noc(-c3ccccc3-c3ccccc3)n2)cc1	0	13*	-1	2	5
CC1Oc2ccccc2C=C1/C=N/Nc1ccc(C(=O)O)cc1 (stereo unspecified)	0	-9	-38	1	-30
N/C(=N/OC(=O)c1cccc([N+](=O)[O-])c1)c1cccc([N+](=O)[O-])c1	0	0	-1	-2	8
CCOC(=O)N1CCN(c2ccc(F)cc2[N+](=O)[O-])CC1	0	23*	-1	0	2

From PubChem BioAssay
